High-throughput results: PubChem, Broad Institute
In the library only some 3.1% were active in any assay of this set; here they are far more common.
SIRT5 inh – sirtuin-5 (human) deacylase inhibition; Purified SirT5, succinyl-peptide AMC, trypsin-coupled fluorescence; 330,000 compounds, 1.1% hits; inhibition, % at 15 µM; Q9NXA8; in the data active = inhibition above about 15%
rRNA inh HTS – inhibitors of bacterial rRNA selective over humanized ribosomes | 350,000 compounds, 1.6% hits | GFP signal change (wild-type ribosome), % (no concentration beside the values) | E. coli WT GFP vs humanized-ribosome RFP mutants, fluorescence, 24 h; active compounds read low; DMSO median 0, no signal -100 | AID 720706;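 active = significant combined selectivity score with lowered wild-type GFP, culture density cut under 30%, mutant RFP and density less affected; inactive = any of these conditions unmet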
CFTR F508del cor – CFTR F508del correction in bronchial cells; CFBE cells, YFP halide quenching; stimulated with forskolin plus potentiator P3; % fluorescence drop versus neutral controls; activity (quench increase), % at 7.58 µM; 350,000 compounds, 0.36% hits; AID 720511;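 active = mean added fluorescence quench of at least 8% versus neutral control, with both replicates also reaching 8%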;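 note: cells transiently co-express mutant CFTR-F508del with the halide-sensitive YFP; corrector assay measuring rescue of mutant channel to the surface after 24 h compound exposure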
S100A4 inh HTS – S100A4-myosin IIA interaction inhibition; AID 652163; 360,000 compounds, 0.14% hits; inhibition, % at 10.7 µM; P26447; S100A4/TAMRA-MyoIIA peptide fluorescence polarization;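 active = mean inhibition of at least 70% across replicates, with every replicate also reaching that level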
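Material: S100A4 monomer protein / Buffer or medium: 50 mM HEPES pH 7.2, 10 mM CaCl2, 100 mM KCl / Times: 5 min incubation before reading / Benchmarks: neutral control DMSO, positive control TFP / Reagent: labelled myosin peptide probe, 5 nM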
ERAP1 HTS inh – ERAP1 (human) enzyme inhibition. Q9NZ08. recombinant ERAP1, Leu-AMC fluorescence, 60 min. inhibition, % at 10.7 µM. 340,000 compounds, 0.15% hits. AID 652197;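 active = mean replicate inhibition of at least 30%, or all replicates individually reaching that 30% level; inactive = mean below 30% and not every replicate reaching it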;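 note: 0% = neutral control wells and 100% = L-leucinethiol positive control wells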
Target sequence (Q9NZ08 whole entry, looked up): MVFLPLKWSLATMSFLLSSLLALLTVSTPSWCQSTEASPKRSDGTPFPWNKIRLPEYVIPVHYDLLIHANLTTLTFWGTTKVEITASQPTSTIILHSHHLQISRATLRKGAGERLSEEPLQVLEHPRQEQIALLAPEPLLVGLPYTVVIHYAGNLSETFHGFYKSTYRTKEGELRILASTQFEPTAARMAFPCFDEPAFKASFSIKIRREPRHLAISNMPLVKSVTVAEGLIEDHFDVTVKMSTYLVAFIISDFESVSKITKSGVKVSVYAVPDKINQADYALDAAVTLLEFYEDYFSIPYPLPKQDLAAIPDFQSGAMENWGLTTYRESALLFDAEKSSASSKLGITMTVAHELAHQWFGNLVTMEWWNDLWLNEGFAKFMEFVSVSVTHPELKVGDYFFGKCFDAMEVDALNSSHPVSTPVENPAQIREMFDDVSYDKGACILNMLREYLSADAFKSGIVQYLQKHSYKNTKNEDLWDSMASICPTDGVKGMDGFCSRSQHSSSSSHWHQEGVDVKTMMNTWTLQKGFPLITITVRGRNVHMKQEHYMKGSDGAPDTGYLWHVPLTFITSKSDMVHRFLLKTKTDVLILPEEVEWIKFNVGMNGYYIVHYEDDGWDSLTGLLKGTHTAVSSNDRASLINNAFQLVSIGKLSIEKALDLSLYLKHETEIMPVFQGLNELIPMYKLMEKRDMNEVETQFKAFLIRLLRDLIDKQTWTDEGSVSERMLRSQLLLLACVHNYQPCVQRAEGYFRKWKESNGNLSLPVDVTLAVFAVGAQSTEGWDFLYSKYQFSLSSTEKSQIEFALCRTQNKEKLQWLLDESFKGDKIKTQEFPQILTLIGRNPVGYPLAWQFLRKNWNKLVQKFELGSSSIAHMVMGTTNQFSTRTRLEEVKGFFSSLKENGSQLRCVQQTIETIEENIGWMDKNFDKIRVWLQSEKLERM
Numbers without * were called inactive; . = not tested or not shown; ! = not confirmed by another sample.

SMILES	SIRT5 inh	rRNA inh HTS	CFTR F508del cor	S100A4 inh HTS	ERAP1 HTS inh
C[C@H]1CN([C@@H](C)CO)C(=O)Cc2cc(NC(=O)C3CC3)ccc2O[C@H]1CN(C)S(=O)(=O)c1ccc(F)cc1	4.1	3.3	-1.7	11.1	-1.0
Cc1cc(C)c2nc(N(CCCN(C)C)C(=O)c3ccc4c(c3)OCCO4)sc2c1	0.1	-27.6*	-0.7	1.2	0.6
C[C@@H]1CN([C@@H](C)CO)C(=O)c2cccc(NC(=O)c3ccncc3)c2O[C@H]1CN(C)CC1CCCCC1	-2.8	-7.0	-1.1	0.4	2.4
C[C@H]1CN([C@@H](C)CO)S(=O)(=O)c2ccc(-c3cccc(F)c3)cc2O[C@@H]1CN(C)C(=O)Nc1cc(F)ccc1F	18.7*	-3.1	3.0	0.3	0.7
C[C@@H]1CCCCO[C@H](CN(C)S(=O)(=O)c2ccc(F)cc2)[C@@H](C)CN([C@@H](C)CO)C(=O)c2cc(NS(=O)(=O)c3ccccc3)ccc2O1	16.9*	-0.9	1.1	-4.7	2.0
COCCNc1nc(NCc2cnc(C)cn2)c2sccc2n1	16.6*	4.6	-3.0	3.2	1.9
COc1cccc(NC(=O)N(C)C[C@H]2Oc3cc(C#CC4(O)CCCC4)ccc3S(=O)(=O)N([C@H](C)CO)C[C@H]2C)c1	7.8	-6.6	0.9	95.4*	3.0
CSc1cccc(NC(=O)CCC(=O)O)c1	-3.4	1.4	-2.4	1.6	1.2
C[C@H]1CN([C@@H](C)CO)C(=O)c2cc(NC(=O)Nc3ccc4c(c3)OCO4)ccc2O[C@@H]1CN(C)C(=O)NC1CCCCC1	15.6*	0.4	-3.8	-7.3	-0.2
COCC#Cc1ccc([C@@H]2[C@H](CO)N3C(=O)CN(C(=O)Nc4cc(F)ccc4F)C[C@@H]23)cc1	.	-1.3	.	.	.
NS(=O)(=O)c1ccc(CCNc2nn3c(-c4cccc(OC(F)(F)F)c4)cnc3s2)cc1	-0.7	-15.9	13.7*	58.9	2.4
COCCNC(=O)C1CCCN(C(=O)c2ccc3sccc3c2)CC1 (stereo not given)	-0.5	1.6	8.5*	-2.6	4.2
CC1CCCC(C)N1CCCNC(=O)c1cc2c(s1)-c1ccccc1OC2 (stereo not given)	-105.3	-0.3	1.1	-3.4	32.1*
COc1ccc(-c2noc(Cn3cc(S(=O)(=O)N4CCCC4)ccc3=O)n2)cc1	22.2*	11.8	1.8	-11.5	2.0
O=C(C[C@@H]1CC[C@@H]2[C@H](COC[C@@H](O)CN2Cc2ccc3c(c2)OCO3)O1)Nc1ccc(-c2ccccc2)cc1	.	10.8	2.5	.	.
CCNC(=O)[C@@H]1[C@@H](CO)[C@@H]2Cn3c(ccc(-c4cccnc4)c3=O)[C@@H]2N1Cc1ccc2c(c1)OCO2	23.3*	-1.1	1.3	37.2	-2.0
COCCn1c(/C=C/c2ccccc2)nc2ccccc21	-1.6	-1.1	-0.6	-3.0	3.7
C[C@@H]1CN([C@@H](C)CO)C(=O)c2cc(NS(=O)(=O)c3ccc(F)cc3)ccc2O[C@H]1CN(C)Cc1ccc2c(c1)OCO2	-1.8	-2.7	-3.2	2.3	0.3
COCC#Cc1ccc2c(c1)O[C@@H](CN(C)CC1CCOCC1)[C@H](C)CN([C@H](C)CO)S2(=O)=O	-1.8	-2.4	1.0	3.3	-1.0
C[C@@H]1CCCCO[C@@H](CN(C)C(=O)c2ccccc2)[C@@H](C)CN([C@@H](C)CO)C(=O)c2cc(NS(=O)(=O)c3ccc(F)cc3)ccc2O1	4.5	-1.4	-0.1	-0.6	-5.0
Cc1ccc(S(=O)(=O)Nc2ccc3c(c2)C(=O)N([C@H](C)CO)C[C@H](C)[C@H](CN(C)S(=O)(=O)c2ccc(F)cc2)OCCCC[C@H](C)O3)cc1	17.0*	-4.2	2.5	10.3	-11.3
COc1cc(OC)c(NS(=O)(=O)c2cc(C(=O)OCC(=O)NCC3CCCO3)ccc2OC)cc1Cl (stereo not given)	31.3*	-10.4	1.0	0.9	1.0
CC(C)NC(=O)N(C)C[C@@H]1Oc2c(cccc2N(C)C)C(=O)N([C@H](C)CO)C[C@H]1C	-0.1	-3.3	-1.0	10.0	3.4
C[C@@H]1CN([C@@H](C)CO)S(=O)(=O)c2ccc(C3=CCCCC3)cc2O[C@@H]1CN(C)C(=O)C1CCOCC1	-10.3	-0.2	1.2	-1.7	-0.8
O=S(=O)(c1ccc(F)cc1)N1CC[C@H]2[C@H](CO)Nc3ccc(-c4ccc(F)cc4)cc3[C@H]21	.	-26.1	0.9	.	.
SMILES	SIRT5 inh	rRNA inh HTS	CFTR F508del cor	S100A4 inh HTS	ERAP1 HTS inh
C[C@H]1CCCCO[C@@H](CN(C)Cc2ccccc2)[C@@H](C)CN([C@@H](C)CO)C(=O)c2cc(NS(=O)(=O)c3ccc(Cl)cc3)ccc2O1	6.3	-19.6	0.5	-3.9	-1.3
COCC(=O)N(C)C[C@H]1Oc2ncc(Br)cc2C(=O)N([C@@H](C)CO)C[C@H]1C	16.7*!	-0.9	-2.5	3.2	3.8
CCN1[C@H](C(=O)NCc2ccccc2)[C@@H](CO)[C@@H]2Cn3c(ccc(-c4cccnc4)c3=O)[C@@H]21	-0.1	-1.7	-0.4	-10.3	0.0
C[C@@H]1CN([C@H](C)CO)C(=O)c2cccc(NC(=O)C3CCOCC3)c2O[C@H]1CN(C)Cc1ccc2c(c1)OCO2	.	-5.1	-2.4	9.1	0.2
CCOC(=O)N1CCN(C(=O)C2CCC(=O)N(CCCN3CCCC3=O)C2)CC1 (stereo not given)	2.0	10.0	8.5*	-1.1	-2.3
Cc1ccc(-c2ccc(CN3C(CC(C)C)C(=O)N(Cc4cn(Cc5ccco5)nn4)CCS3(=O)=O)cc2)cc1 (stereo not given)	-3.3	-4.6	-0.6	-14.1	-0.9
C[C@@H]1CN([C@@H](C)CO)C(=O)c2cc(NC(=O)Nc3ccc(C(F)(F)F)cc3)ccc2O[C@@H](C)CCCCO[C@@H]1CN(C)Cc1ccccc1	3.2	4.6	4.8	0.9	-2.0
CNC[C@H]1Oc2cc(-c3ccccc3F)ccc2S(=O)(=O)N([C@H](C)CO)C[C@@H]1C	1.0	-0.3	0.1	-15.8	-3.0
O=C(CN1CCCC1)OCCCC1CCCCC1	-5.3	5.7	-1.5	-7.1	2.3
COc1ccc(NC(=O)Nc2ccc3c(c2)C(=O)N([C@@H](C)CO)C[C@@H](C)[C@H](CN(C)C(=O)C2CCCCC2)OCCCC[C@H](C)O3)cc1	0.7	-2.3	-0.2	-16.9	1.7
O=C(N/N=C\c1c(O)ccc2ccccc12)c1cncc(Br)c1	-0.5	5.3	35.4*	2.2	4.6
CCc1ccc(S(=O)(=O)c2ccc(-n3nc(C)cc3N)cc2)cc1	111.8*	9.3	2.7	11.1	-1.3
C[C@H]1CN([C@@H](C)CO)C(=O)c2cc(-c3cncnc3)cnc2O[C@H]1CN(C)Cc1ccc(F)cc1	-4.5	4.3	-0.6	13.0	1.3
O=C(C[C@@H]1CC[C@H](NC(=O)C2CCC2)[C@@H](CO)O1)NCc1ccccc1Cl	-2.3	0.6	0.3	2.1	1.4
Cc1ccccc1C(=O)NC(CC(C)C)C(=O)Nc1ccc(S(N)(=O)=O)cc1 (stereo not given)	1.1	-24.1*	5.1	1.6	-9.5
Cc1cc(C)cc(NC(=S)N2CCN(C(=O)c3ccco3)CC2)c1	-1.2	8.2	-1.2	-7.7	-1.6
Cn1cccc1/C=C1\SC(=Nc2cccc(O)c2)NC1=O	1.1	-19.9	9.1*	-1.0	6.3
Cc1noc(C)c1S(=O)(=O)N(C)C[C@@H]1Oc2ccc(NS(=O)(=O)c3ccccc3)cc2CC(=O)N([C@H](C)CO)C[C@H]1C	-3.9	3.0	-0.5	-7.3	0.1
CC1(C)CC(=O)C2=C(C1)c1c(ccc3ccccc13)NC2c1cc([N+](=O)[O-])cc([N+](=O)[O-])c1O (stereo not given)	16.7*	-13.2	-1.8	7.0	3.0
